Measurements: ChEMBL document CHEMBL1139577, “Discovery of 3-OH-3-methylpipecolic hydroxamates: potent orally active inhibitors of aggrecanase and MMP-13” (Bioorg Med Chem Lett, 2005)

Legend:
Interstitial collagenase = target: T1, Interstitial collagenase (Homo sapiens, UniProt P03956); test: Inhibitory concentration against MMP-1
T1 sequence (P03956 whole entry): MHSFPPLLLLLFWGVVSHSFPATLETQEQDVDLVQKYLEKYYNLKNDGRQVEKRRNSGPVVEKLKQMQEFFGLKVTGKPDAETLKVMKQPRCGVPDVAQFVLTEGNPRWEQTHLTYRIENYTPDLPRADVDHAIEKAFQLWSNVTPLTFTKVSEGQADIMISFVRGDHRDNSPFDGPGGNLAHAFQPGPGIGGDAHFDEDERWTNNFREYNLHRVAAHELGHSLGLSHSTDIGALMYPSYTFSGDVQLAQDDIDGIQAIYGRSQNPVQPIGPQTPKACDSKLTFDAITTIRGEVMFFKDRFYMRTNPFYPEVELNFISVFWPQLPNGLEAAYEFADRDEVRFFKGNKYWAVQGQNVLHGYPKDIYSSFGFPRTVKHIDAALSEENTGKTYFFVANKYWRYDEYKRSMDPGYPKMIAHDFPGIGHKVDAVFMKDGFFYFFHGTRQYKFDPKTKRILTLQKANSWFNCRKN

[1] = Inhibitory concentration against MMP-13
[2] = Inhibitory concentration against aggrecanase from porcine chondrocytes using [35S]-sulfate (5 mCi/ml) as radioligand and adding IL-1alpha (5 ng/ml) incubated for 10h; design: species or system Sus scrofa
In short: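 Cell-based assay in porcine chondrocytes. Glycosaminoglycan chains were labelled by including [³⁵S]sulfate (5 mCi/ml) in the culture medium, and unincorporated label was washed out before aggrecan degradation was assessed.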

[3] = target: T2, A disintegrin and metalloproteinase with thrombospondin motifs 4 (Homo sapiens) (UniProt O75173); test: Inhibitory concentration at 500 nM against aggrecanase from porcine chondrocytes using [35S]-sulfate (5 mCi/ml) as radioligand and adding IL-1alpha (5 ng/ml) incubated for 10h; settings: Sus scrofa, target entry is the homologue from another species
T2 sequence (whole entry): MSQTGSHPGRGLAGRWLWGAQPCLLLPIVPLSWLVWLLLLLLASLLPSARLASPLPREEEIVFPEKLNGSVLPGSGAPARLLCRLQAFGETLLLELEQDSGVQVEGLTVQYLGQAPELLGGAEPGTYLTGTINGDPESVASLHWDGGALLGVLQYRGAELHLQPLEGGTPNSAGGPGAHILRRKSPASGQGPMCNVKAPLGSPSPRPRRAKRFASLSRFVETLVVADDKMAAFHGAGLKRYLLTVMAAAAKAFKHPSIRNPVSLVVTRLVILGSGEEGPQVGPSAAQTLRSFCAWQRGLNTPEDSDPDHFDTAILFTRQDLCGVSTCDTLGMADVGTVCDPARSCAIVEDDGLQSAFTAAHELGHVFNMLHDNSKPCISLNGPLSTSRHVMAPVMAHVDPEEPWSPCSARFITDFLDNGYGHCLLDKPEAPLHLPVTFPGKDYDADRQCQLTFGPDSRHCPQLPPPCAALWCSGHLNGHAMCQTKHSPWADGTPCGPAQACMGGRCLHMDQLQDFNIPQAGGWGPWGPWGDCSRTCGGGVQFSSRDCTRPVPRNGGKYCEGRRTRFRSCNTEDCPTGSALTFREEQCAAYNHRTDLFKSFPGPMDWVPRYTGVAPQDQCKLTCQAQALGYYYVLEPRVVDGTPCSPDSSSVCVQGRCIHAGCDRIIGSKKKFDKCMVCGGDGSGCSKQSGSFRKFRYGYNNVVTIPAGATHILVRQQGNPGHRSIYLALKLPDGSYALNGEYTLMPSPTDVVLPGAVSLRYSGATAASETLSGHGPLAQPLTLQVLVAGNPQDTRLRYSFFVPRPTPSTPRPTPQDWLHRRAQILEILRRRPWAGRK

[4] = target: Disintegrin and metalloproteinase domain-containing protein 17 (Rattus norvegicus, UniProt Q9Z1K9); test: Inhibitory concentration against rat TACE
[5] = Half life in dog; type: ADME, Canis lupus familiaris; settings: in vivo
[6] = Clearance in dog; type: ADME, organism-based, Canis lupus familiaris; settings: plasma, read-out: Clp
[7] = Half life in rat; type: ADME; settings: in vivo
In short: (§1)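 Male Sprague–Dawley rats with jugular vein catheters got an iv bolus of 5 mg/kg in glycerol formal. Jugular blood was drawn at 5, 15 and 30 min and at 1, 2, 4, 6, 8 and 24 h. Plasma was diluted with an equal volume of water, extracted with MTBE and assayed by LC–MS/MS. Parameters were derived by non-compartmental analysis.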

[8] = Clearance in rat; type: ADME, organism-based; settings: plasma, read-out: Clp; in short: as §1
Cricetinae gen. sp. [9] = test: Potent inhibition of IL-1 induced aggrecan degradation in hamster; type: functional, Cricetulus griseus
Cell line = test: Inhibition of IL-1 induced aggrecan degradation in human osteoarthritic cartilage; type: functional, cell-based; settings: Cartilage tissue
In short: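 Articular cartilage came from total knee replacement and was cut into 1 × 2 mm pieces. These were cultured in DMEM with 0.5% fetal bovine serum and stimulated with IL-1α (50 ng/ml) plus oncostatin M (50 ng/ml). After 48 h, released GAG in the medium was measured by DMMB; n = 2.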

Bos taurus [10] = organism: Bos taurus; test: Inhibition of IL-1 induced collagen degradation in bovine nasal cartilage explants; type: functional
[11] = target: Matrix metalloproteinase-9 (Homo sapiens, UniProt P14780); test: Inhibitory concentration against MMP-9
Stromelysin-1 = Stromelysin-1 (Homo sapiens, UniProt P08254); test: Inhibitory concentration against MMP-3
Cricetinae gen. sp. [12] = test: Potent inhibition of MMP-13 induced collagen degradation in hamster knee joints; type: functional, Cricetulus griseus; settings: Knee joint
[13] = target: Matrix metalloproteinase-14 (Homo sapiens, UniProt P50281); test: Inhibitory concentration against MMP-14
Bos taurus [14] = organism: Bos taurus; test: Inhibition of IL-1 induced aggrecan degradation in bovine nasal cartilage explants; type: functional
In short: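 Bovine nasal cartilage plugs (4 mm diameter and length) were cultured in serum-free DMEM with IL-1α plus inhibitor. After 48 h, samples were analysed for GAG content by the DMMB assay.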

Neutrophil collagenase = Neutrophil collagenase (Homo sapiens, UniProt P22894); test: Inhibitory concentration against MMP-8
[15] = target: 72 kDa type IV collagenase (Homo sapiens, UniProt P08253); test: Inhibitory concentration against MMP-2
72 kDa type IV collagenase, sequence (P08253 whole entry): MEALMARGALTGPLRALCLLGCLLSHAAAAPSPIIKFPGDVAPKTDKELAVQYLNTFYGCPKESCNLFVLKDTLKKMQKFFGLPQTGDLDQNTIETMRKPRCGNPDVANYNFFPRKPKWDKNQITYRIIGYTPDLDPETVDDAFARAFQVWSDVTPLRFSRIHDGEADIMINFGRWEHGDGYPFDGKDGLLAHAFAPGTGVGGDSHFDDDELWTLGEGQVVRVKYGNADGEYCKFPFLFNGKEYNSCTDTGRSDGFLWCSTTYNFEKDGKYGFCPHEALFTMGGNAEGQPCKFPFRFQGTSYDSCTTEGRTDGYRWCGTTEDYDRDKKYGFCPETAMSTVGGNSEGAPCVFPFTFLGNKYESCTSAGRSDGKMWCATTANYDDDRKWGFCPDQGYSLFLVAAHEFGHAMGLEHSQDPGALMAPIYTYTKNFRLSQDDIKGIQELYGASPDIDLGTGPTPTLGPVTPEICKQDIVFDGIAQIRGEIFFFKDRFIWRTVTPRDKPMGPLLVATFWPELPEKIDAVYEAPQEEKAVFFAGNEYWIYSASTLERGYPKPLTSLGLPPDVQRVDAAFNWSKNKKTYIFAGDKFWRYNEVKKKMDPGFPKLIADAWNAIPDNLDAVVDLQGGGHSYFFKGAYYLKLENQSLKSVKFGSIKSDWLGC

Disintegrin and metalloproteinase domain-containing protein 17, sequence (Q9Z1K9 whole entry, the tested form may be a part): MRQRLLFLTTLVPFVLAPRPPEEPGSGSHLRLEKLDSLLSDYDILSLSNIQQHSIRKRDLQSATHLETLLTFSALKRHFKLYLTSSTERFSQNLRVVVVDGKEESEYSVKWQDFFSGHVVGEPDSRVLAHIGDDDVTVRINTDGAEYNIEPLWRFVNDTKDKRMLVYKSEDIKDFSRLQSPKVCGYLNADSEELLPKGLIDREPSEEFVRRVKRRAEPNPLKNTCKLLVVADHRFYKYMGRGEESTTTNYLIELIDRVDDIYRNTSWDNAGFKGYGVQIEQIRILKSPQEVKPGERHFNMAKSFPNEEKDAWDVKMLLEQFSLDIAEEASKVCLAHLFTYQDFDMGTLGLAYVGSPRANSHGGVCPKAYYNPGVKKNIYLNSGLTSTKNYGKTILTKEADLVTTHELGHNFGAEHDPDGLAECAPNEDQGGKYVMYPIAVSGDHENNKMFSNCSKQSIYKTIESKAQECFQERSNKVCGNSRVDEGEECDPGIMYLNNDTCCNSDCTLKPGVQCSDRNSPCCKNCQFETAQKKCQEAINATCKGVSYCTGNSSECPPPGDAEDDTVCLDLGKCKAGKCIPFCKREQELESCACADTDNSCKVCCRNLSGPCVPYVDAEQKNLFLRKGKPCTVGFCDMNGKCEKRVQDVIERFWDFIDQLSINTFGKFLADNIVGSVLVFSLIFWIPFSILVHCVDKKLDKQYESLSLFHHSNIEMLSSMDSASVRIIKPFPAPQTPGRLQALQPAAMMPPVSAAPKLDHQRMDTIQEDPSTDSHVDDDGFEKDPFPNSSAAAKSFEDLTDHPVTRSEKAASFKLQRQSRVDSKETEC
Neutrophil collagenase, sequence (P22894 whole entry): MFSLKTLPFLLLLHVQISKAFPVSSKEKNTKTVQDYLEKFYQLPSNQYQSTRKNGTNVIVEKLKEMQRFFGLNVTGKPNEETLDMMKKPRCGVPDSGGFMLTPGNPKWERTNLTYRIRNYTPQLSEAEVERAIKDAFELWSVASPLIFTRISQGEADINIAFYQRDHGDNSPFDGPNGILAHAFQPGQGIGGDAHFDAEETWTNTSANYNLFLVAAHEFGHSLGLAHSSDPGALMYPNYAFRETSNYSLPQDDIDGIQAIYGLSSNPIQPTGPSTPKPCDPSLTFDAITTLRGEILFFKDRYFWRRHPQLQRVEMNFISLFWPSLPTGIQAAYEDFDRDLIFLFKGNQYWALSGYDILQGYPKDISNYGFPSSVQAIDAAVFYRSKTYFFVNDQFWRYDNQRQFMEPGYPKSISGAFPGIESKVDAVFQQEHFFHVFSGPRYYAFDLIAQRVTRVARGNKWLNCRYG
Matrix metalloproteinase-9, sequence (P14780 whole entry): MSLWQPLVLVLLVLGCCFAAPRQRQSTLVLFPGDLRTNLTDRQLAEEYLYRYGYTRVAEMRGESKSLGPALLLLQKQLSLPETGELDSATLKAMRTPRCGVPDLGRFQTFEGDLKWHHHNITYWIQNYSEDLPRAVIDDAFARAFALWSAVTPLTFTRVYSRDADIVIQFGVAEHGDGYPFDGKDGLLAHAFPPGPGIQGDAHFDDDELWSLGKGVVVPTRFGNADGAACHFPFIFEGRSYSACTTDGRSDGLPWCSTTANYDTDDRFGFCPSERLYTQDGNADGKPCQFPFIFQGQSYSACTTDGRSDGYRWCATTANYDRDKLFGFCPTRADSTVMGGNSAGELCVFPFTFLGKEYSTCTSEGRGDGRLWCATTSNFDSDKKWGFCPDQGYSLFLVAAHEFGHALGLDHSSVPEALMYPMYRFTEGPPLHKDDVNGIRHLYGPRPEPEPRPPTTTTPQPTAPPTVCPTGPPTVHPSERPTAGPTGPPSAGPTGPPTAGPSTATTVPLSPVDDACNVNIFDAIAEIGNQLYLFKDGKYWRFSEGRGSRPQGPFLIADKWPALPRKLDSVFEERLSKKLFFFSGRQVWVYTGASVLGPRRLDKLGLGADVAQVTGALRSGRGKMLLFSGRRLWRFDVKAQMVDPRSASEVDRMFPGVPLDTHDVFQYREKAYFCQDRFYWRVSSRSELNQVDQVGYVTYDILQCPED
Stromelysin-1, sequence (P08254 whole entry): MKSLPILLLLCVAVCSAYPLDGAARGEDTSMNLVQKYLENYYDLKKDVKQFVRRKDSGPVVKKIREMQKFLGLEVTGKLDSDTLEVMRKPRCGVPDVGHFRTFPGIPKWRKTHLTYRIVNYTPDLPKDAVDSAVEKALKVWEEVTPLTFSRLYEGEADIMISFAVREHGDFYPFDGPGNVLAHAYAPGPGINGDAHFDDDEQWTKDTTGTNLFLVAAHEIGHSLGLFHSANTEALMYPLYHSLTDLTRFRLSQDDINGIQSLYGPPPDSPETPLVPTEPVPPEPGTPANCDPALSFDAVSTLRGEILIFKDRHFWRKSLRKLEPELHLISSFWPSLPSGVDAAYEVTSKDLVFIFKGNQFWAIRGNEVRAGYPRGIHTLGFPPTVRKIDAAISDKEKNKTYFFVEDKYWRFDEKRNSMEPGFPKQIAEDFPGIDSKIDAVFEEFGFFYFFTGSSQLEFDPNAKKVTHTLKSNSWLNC

| Structure (SMILES) | IC50 (Interstitial collagenase) [µM] | IC50 [1] [µM] | IC50 [2] [µM] | IC50 [4] [µM] | also measured |
| --- | --- | --- | --- | --- | --- |
| C[C@@]1(O)CCCN(S(=O)(=O)c2ccc(OCc3cccc(F)c3)cc2)[C@H]1C(=O)NO | 0.34 | 0.0015 | 0.085 |  |  |
| C[C@@]1(O)CCCN(S(=O)(=O)c2ccc(OCc3ccnc(Cl)c3)cc2)[C@H]1C(=O)NO | 0.52 | 0.00043 | 0.015 |  |  |
| C[C@@]1(O)CCCN(S(=O)(=O)c2ccc(OCc3ccncc3)cc2)[C@H]1C(=O)NO | 0.19 | 0.002 |  |  | inhibition [3]: 8.1% |
| CCCC[C@]1(O)CCCN(S(=O)(=O)c2ccc(OCc3ccc(F)cc3)cc2)[C@H]1C(=O)NO | 2.9 | 0.0049 | 2 | 0.023 |  |
| Cc1ccccc1COc1ccc(S(=O)(=O)N2CCC[C@@](C)(O)[C@@H]2C(=O)NO)cc1 | 0.31 | 0.00065 | 0.0069 |  |  |
| CC[C@]1(O)CCCN(S(=O)(=O)c2ccc(OCc3ccc(F)cc3)cc2)[C@H]1C(=O)NO | 1.1 | 0.0036 | 0.49 | 0.0017 |  |
| C[C@@]1(O)CCCN(S(=O)(=O)c2ccc(OCc3cccc(Cl)c3)cc2)[C@H]1C(=O)NO | 0.86 | 0.0025 | 0.078 |  |  |
| C[C@@]1(O)CCCN(S(=O)(=O)c2ccc(OCc3cccc4cccnc34)cc2)[C@H]1C(=O)NO | 0.12 | 0.0041 | 0.019 |  |  |
| C[C@@]1(O)CCCN(S(=O)(=O)c2ccc(OCc3ccccc3C#N)cc2)[C@H]1C(=O)NO | 2.7 | 0.0097 |  |  | inhibition [3]: 55% |
| C[C@]1(O)CCCN(S(=O)(=O)c2ccc(OCc3ccc(F)cc3)cc2)[C@H]1C(=O)NO | 1.1 | 0.0065 | > 1 | 0.011 |  |
| CC1(C)C[C@@H](O)CN(S(=O)(=O)c2ccc(OCc3ccc(Cl)cc3Cl)cc2)[C@H]1C(=O)NO |  |  |  |  | half-life [5]: 2 h; clearance [6]: 25 mL/min/kg; half-life [7]: 2 h; clearance [8]: 44 mL/min/kg |
| C[C@@]1(O)CCCN(S(=O)(=O)c2ccc(OCc3cccc4ccncc34)cc2)[C@H]1C(=O)NO | 7.8 | 0.018 | 0.017 |  |  |
| Cc1cc(F)ccc1COc1ccc(S(=O)(=O)N2CCC[C@@](C)(O)[C@@H]2C(=O)NO)cc1 |  | 0.0029 | 0.0047 | 0.015 |  |
| C[C@@]1(O)CCCN(S(=O)(=O)c2ccc(OCc3ccccc3Cl)cc2)[C@H]1C(=O)NO |  | 0.001 | 0.0037 |  |  |
| CC[C@@]1(O)CCCN(S(=O)(=O)c2ccc(OCc3ccc(F)cc3)cc2)[C@H]1C(=O)NO | 0.5 | 0.0016 | 0.5 | 0.018 |  |
| Cc1ccc(F)cc1COc1ccc(S(=O)(=O)N2CCC[C@@](C)(O)[C@@H]2C(=O)NO)cc1 |  | 0.0025 | 0.015 |  |  |
| C[C@@]1(O)CCCN(S(=O)(=O)c2ccc(OCc3ccc(Cl)cc3F)cc2)[C@H]1C(=O)NO | 0.12 | 0.00087 | 0.0079 |  |  |
| C[C@@]1(O)CCCN(S(=O)(=O)c2ccc(OCc3ccc(F)cc3)cc2)[C@H]1C(=O)NO (stereo in doubt; 17) | 0.42 |  |  | 0.014 |  |
| Cc1ncccc1COc1ccc(S(=O)(=O)N2CCC[C@@](C)(O)[C@@H]2C(=O)NO)cc1 | 1.6 | 0.0015 | 0.051 |  |  |
| C[C@@]1(O)CCCN(S(=O)(=O)c2ccc(OCc3cnccn3)cc2)[C@H]1C(=O)NO | 1.6 | 0.0074 |  |  | inhibition [3]: 8% |
| C[C@@]1(O)CCCN(S(=O)(=O)c2ccc(OCc3ccccc3F)cc2)[C@H]1C(=O)NO | 0.18 | 0.00049 | 0.014 |  |  |
| COc1ccccc1COc1ccc(S(=O)(=O)N2CCC[C@@](C)(O)[C@@H]2C(=O)NO)cc1 | 2.6 | 0.018 |  |  | inhibition [3]: 73% |
| Cc1c(F)cccc1COc1ccc(S(=O)(=O)N2CCC[C@@](C)(O)[C@@H]2C(=O)NO)cc1 | 1.3 | 0.0032 | 0.011 | 0.01 |  |
| C[C@@]1(O)CCCN(S(=O)(=O)c2ccc(OCc3ccc(F)cc3)cc2)[C@H]1C(=O)NO (stereo in doubt; 11) | 0.42 | 0.0037 | 0.12 | 0.014 |  |
| C[C@@]1(O)CCCN(S(=O)(=O)c2ccc(OCc3ccc(F)cc3Cl)cc2)[C@H]1C(=O)NO | 0.31 | 0.0009 | 0.0015 |  | ED50 (Cricetinae gen. sp. [9]): 4.6 mg/kg; IC50 (Cell line): 0.006 µM; IC50 (Bos taurus [10]): 0.1 µM; IC50 [11]: 0.011 µM; IC50 (Stromelysin-1): 0.005 µM; half-life [5]: 4.6 h; ED50 (Cricetinae gen. sp. [12]): 13 mg/kg; clearance [6]: 11 mL/min/kg; half-life [7]: 2 h; IC50 [13]: 0.083 µM; IC50 (Bos taurus [14]): 0.0103 µM; IC50 (Neutrophil collagenase): 0.001 µM; IC50 [15]: 0.004 µM; clearance [8]: 13 mL/min/kg |
